Results on one molecule are retold here after ChEMBL document CHEMBL3112517, “Identification of dihydrostilbenes in Pholidota chinensis as a new scaffold for GABAA receptor modulators” (Bioorg Med Chem, 2014).

Structures are written as SMILES.

Test [1] is filed under the species Homo sapiens. As to the kind of experiment: Modulation of GABAA alpha1beta1gamma2S receptor (unknown origin) expressed in Xenopus laevis oocytes assessed as potentiation of EC3 to 10 GABA-induced chloride ion current at holding potential -70 mV at 1 to 300 uM by two-microelectrode voltage clamp assay relative to GABA-treated control. Format: cell-based.
The nature of test [2]: Potency index, ratio of compound activity for modulation of rat GABAA alpha1beta2gamma2S receptor assessed as EC3 to 10 GABA-induced chloride ion current to midazolam activity for modulation of GABAA alpha1beta2gamma2S receptor (unknown origin) assessed as potentiation of EC5 to 10 GABA-induced chloride ion current.
Test [3] is filed under the species Homo sapiens. As to the kind of experiment: Modulation of GABAA alpha4beta2gamma2S receptor (unknown origin) expressed in Xenopus laevis oocytes assessed as potentiation of EC3 to 10 GABA-induced chloride ion current at holding potential -70 mV at 1 to 300 uM by two-microelectrode voltage clamp assay relative to GABA-treated control. Format: cell-based.
A short description of test [4]: Modulation of GABAA alpha5beta2gamma2S receptor (unknown origin) expressed in Xenopus laevis oocytes assessed as potentiation of EC3 to 10 GABA-induced chloride ion current at holding potential -70 mV by two-microelectrode voltage clamp assay. Format: cell-based. The conditions noted are these: Homo sapiens.
The nature of test [5]: Potency index, ratio of compound activity for modulation of rat GABAA alpha1beta2gamma2S receptor assessed as EC3 to 10 GABA-induced chloride ion current to clotiazepam activity for modulation of GABAA alpha1beta2gamma2S receptor (unknown origin) assessed as potentiation of EC5 to 10 GABA-induced chloride ion current.
Test [6] is described as follows: (§1) Allosteric modulation of rat GABAA alpha1beta2gamma2S receptor expressed in Xenopus laevis oocytes assessed as potentiation of EC3 to 10 GABA-induced chloride ion current at holding potential -70 mV by two-microelectrode voltage clamp assay. Format: cell-based. The procedure, abridged: (§2)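 Stage V–VI Xenopus laevis oocytes were injected with 50 nL of rat α1, β2 and γ2S cRNA mixed 1:1:10 (about 300–3000 pg/nL per subunit), stored at 18 °C in ND96, and recorded on days 1–5. Two-electrode clamp was at −70 mV in pH 7.4 HEPES bath. Compound was applied by fast perfusion with GABA EC3–10, in 1% DMSO final. Enhancement = I(GABA+Comp)/IGABA − 1.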

Test [7] is filed under the species Rattus norvegicus. Described as §1. Format: cell-based. The procedure, abridged: as §2
The species entered for test [8] is Homo sapiens. As to the kind of experiment: Modulation of GABAA alpha5beta2gamma2S receptor (unknown origin) expressed in Xenopus laevis oocytes assessed as potentiation of EC3 to 10 GABA-induced chloride ion current at holding potential -70 mV at 1 to 300 uM by two-microelectrode voltage clamp assay relative to GABA-treated control. Format: cell-based.
Test [9] in a line: Modulation of GABAA alpha4beta2gamma2S receptor (unknown origin) expressed in Xenopus laevis oocytes assessed as potentiation of EC3 to 10 GABA-induced chloride ion current at holding potential -70 mV by two-microelectrode voltage clamp assay. Format: cell-based. To be noted: Homo sapiens.
The species entered for test [10] is Rattus norvegicus. As to the kind of experiment: Allosteric modulation of rat GABAA alpha1beta2gamma2S receptor expressed in Xenopus laevis oocytes assessed as potentiation of EC3 to 10 GABA-induced chloride ion current at holding potential -70 mV at 1 to 300 uM by two-microelectrode voltage clamp assay relative to GABA-treated control. Format: cell-based. Summed up: as §2

Test [11] has as its target GABA A receptor alpha-2/beta-2/gamma-2 (Homo sapiens) (UniProt P47870+P18507+P47869). Put plainly: Modulation of GABAA alpha2beta2gamma2S receptor (unknown origin) expressed in Xenopus laevis oocytes assessed as potentiation of EC3 to 10 GABA-induced chloride ion current at holding potential -70 mV at 1 to 300 uM by two-microelectrode voltage clamp assay relative to GABA-treated control. It is filed as cell-based.

The term EC50 denotes the concentration at which the effect is half-maximal. As for `COc1cc(O)cc(CCc2cccc(O)c2)c1` [BATATASIN III], the Imax in test [1] came to 1250%; in test [3], 1590%; in test [8] it was 1380%; in test [10], 1510%; in [11], 1030%. Also, the Ratio in test [2] and in [5] was 4 each time. Besides, the values for the EC50 in [4], in [6] and in [9] were 46.7 µM, 52.5 µM and 26.2 µM, respectively. For the same molecule, in test [7], the Activity result was “Dose-dependent effect”.
